Measurements published in ChEMBL document CHEMBL4368870, “Design, synthesis and biological evaluation of novel 2-phenyl pyrimidine derivatives as potent Bruton's tyrosine kinase (BTK) inhibitors” (Medchemcomm, 2019).
The source made the active and inactive calls. The rule behind the calls is not given here.

Experiments:
Ramos [1] = experiment: Cell cycle arrest in human Ramos cells assessed as accumulation of cells at G0/G1 phase at 5 uM after 48 hrs by propidium iodide staining-based flow cytometric analysis (reference value: 24.65%); type: functional
In short: (§1)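 Ramos cells incubated 48 h with 5 μM test agent, DMSO as blank control; DNA content by flow cytometry gives the share of cells in each cell-cycle phase.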

Ramos [2] = experiment: Induction of apoptosis in human Ramos cells assessed as viable cells at 5 uM after 48 hrs by propidium iodide staining-based flow cytometric analysis (reference value: 96.83%); type: functional; conditions: read-out: Activity
HL-60 = experiment: Antiproliferative activity against human HL60 cells after 48 hrs by MTT assay; type: functional, cell-based; conditions: HL-60, 48 h
In short: (§2)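 Cell proliferation read by MTT in three […] (HL60, Raji, Ramos), all said to over-express BTK. IC50 values were determined for each line.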

[3] = target: Tyrosine-protein kinase BTK (Homo sapiens) (UniProt Q06187); experiment: Inhibition of BTK phosphorylation at Tyr223 residue in human Ramos cells at 100 to 9000 nM after 24 hrs by Western blot analysis; type: cell-based
Tyrosine-protein kinase BTK (Homo sapiens), sequence (Q06187 whole entry): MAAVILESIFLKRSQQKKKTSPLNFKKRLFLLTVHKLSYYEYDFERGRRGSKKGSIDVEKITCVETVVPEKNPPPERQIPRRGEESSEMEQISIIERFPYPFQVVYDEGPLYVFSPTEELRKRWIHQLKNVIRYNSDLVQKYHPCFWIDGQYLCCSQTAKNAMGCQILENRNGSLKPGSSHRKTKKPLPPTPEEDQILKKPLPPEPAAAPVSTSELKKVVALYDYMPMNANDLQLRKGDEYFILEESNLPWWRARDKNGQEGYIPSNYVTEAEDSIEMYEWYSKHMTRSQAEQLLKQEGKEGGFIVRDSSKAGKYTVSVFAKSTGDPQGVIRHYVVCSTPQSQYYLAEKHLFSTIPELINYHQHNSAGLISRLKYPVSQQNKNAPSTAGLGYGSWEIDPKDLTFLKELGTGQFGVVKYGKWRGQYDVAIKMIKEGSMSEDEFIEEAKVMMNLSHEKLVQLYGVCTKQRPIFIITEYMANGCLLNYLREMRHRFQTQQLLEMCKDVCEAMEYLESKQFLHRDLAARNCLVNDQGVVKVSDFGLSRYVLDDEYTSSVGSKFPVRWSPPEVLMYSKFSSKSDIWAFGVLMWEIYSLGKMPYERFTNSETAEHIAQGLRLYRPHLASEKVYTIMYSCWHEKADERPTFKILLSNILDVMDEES

Ramos [4] = experiment: Cell cycle arrest in human Ramos cells assessed as apoptotic cells at 5 uM after 48 hrs by propidium iodide staining-based flow cytometric analysis (reference value: 5.03%); type: functional
Ramos [5] = experiment: Antiproliferative activity against human Ramos cells after 48 hrs by MTT assay; type: functional, cell-based; in short: as §2
Raji [6] = experiment: Antiproliferative activity against human Raji cells at 5 uM by MTT assay; type: functional, cell-based; conditions: TDE = time-dependent effect
In short: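 Raji cells, proliferation by MTT; viability followed over treatment time at 5 μM.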

Ramos [7] = experiment: Induction of apoptosis in human Ramos cells assessed as early apoptotic cells at 5 uM after 48 hrs by propidium iodide staining-based flow cytometric analysis (reference value: 1.08%); type: functional
Ramos [8] = experiment: Induction of apoptosis in human Ramos cells assessed as necrotic cells at 5 uM after 48 hrs by propidium iodide staining-based flow cytometric analysis (reference value: 1.11%); type: functional
Ramos [9] = experiment: Induction of apoptosis in human Ramos cells assessed as late apoptotic cells at 5 uM after 48 hrs by propidium iodide staining-based flow cytometric analysis (reference value: 0.98%); type: functional
Ramos [10] = experiment: Cell cycle arrest in human Ramos cells assessed as accumulation of cells at S phase at 5 uM after 48 hrs by propidium iodide staining-based flow cytometric analysis (reference value: 71.08%); type: functional; in short: as §1
Ramos [11] = experiment: Cell cycle arrest in human Ramos cells assessed as accumulation of cells at G2/M phase at 5 uM after 48 hrs by propidium iodide staining-based flow cytometric analysis (reference value: 4.26%); type: functional; in short: as §1
Raji [12] = experiment: Antiproliferative activity against human Raji cells at 40 uM after 72 hrs by MTT assay relative to control; type: functional
In short: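 Raji cells were exposed to the compound over a range of concentrations and treatment times, with the MTT-based viability read-out taken up to 72 h. The 40 μM, 72 h point is expressed as viability relative to control.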

[13] = target: Tyrosine-protein kinase BTK (Homo sapiens) (UniProt Q06187); experiment: Inhibition of BTK in human Ramos cells assessed as reduction in PLCgamma-2 phosphorylation at Try1217 residue at 100 to 9000 nM after 24 hrs by Western blot analysis; type: cell-based
Raji [14] = experiment: Antiproliferative activity against human Raji cells after 48 hrs by MTT assay; type: functional, cell-based; in short: as §2

| SMILES | Activity (Ramos [1]) | viability at 5 µM (Ramos [2]) | IC50 (HL-60) | inhibition [3] | Activity (Ramos [4]) | IC50 (Ramos [5]) | Activity (Raji [6]) | Activity (Ramos [7]) | Activity (Ramos [8]) | Activity (Ramos [9]) | Activity (Ramos [10]) | Activity (Ramos [11]) | Activity (Raji [12]) | inhibition [13] | IC50 (Raji [14]) |
| --- | --- | --- | --- | --- | --- | --- | --- | --- | --- | --- | --- | --- | --- | --- | --- |
| C=CC(=O)Nc1ccc(-c2nc(Cl)cc(Nc3ccc(C(=O)Nc4cccc(C)c4)cc3)n2)cc1 | 36.27% | 61.3% | 3.66 µM | Active | 13.91% | 5.39 µM | Tde | 25.8% | 0.23% | 12.7% | 59.51% | 4.21% | 90% | Active | 6.98 µM |
| C=CC(=O)Nc1ccc(-c2nc(Cl)cc(Nc3ccc(C(=O)N4CCCC4)cc3)n2)cc1 | – | – | 15.8 µM | – | – | 10.4 µM | – | – | – | – | – | – | – | – | 19.2 µM |
| C=CC(=O)Nc1ccc(-c2nc(Cl)cc(Nc3ccc(C(=O)N4CCOCC4)cc3)n2)cc1 | – | – | 5.94 µM | – | – | 7.24 µM | – | – | – | – | – | – | – | – | 14.7 µM |
| C=CC(=O)Nc1ccc(-c2nc(Cl)cc(Nc3ccc(C(=O)N(CC)CC)cc3)n2)cc1 | – | – | 9.34 µM | – | – | 11.2 µM | – | – | – | – | – | – | – | – | 12.5 µM |
| C=CC(=O)Nc1ccc(-c2nc(Cl)cc(Nc3ccc(C(=O)Nc4cc(C(F)(F)F)cc(C(F)(F)F)c4)cc3)n2)cc1 | – | – | 4.79 µM | – | – | 6.18 µM | – | – | – | – | – | – | – | – | 9.36 µM |
| C=CC(=O)N1CCC[C@@H](n2nc(-c3ccc(Oc4ccccc4)cc3)c3c(N)ncnc32)C1 [IBRUTINIB] | 30.5% | 91.8% | 3.57 µM | – | 4.33% | 2.31 µM | Tde | 5.12% | 0.37% | 2.71% | 65.18% | 4.26% | – | – | 14.5 µM |
| C=CC(=O)Nc1ccc(-c2nc(Cl)cc(Nc3ccc(C(=O)Nc4cc(C)ccc4C)cc3)n2)cc1 | – | – | 14.9 µM | – | – | 16.8 µM | – | – | – | – | – | – | – | – | 20.9 µM |
| C=CC(=O)Nc1ccc(-c2nc(Cl)cc(Nc3ccc(C(=O)N(C)C)cc3)n2)cc1 | – | – | > 50 µM | – | – | > 50 µM | – | – | – | – | – | – | – | – | 42.9 µM |
